Laboratory results published in ChEMBL document CHEMBL3576811, “Small Molecule Disruptors of the Glucokinase-Glucokinase Regulatory Protein Interaction: 5. A Novel Aryl Sulfone Series, Optimization Through Conformational Analysis” (J Med Chem, 2015).

Key:
Type in all cases: ADME, organism-based
[1] = Cmax in Sprague-Dawley rat at 10 mg/kg, po after 4 hrs; parameters: dose 10 mg/kg, route oral; conditions: in vivo
Summary of the method: (§1)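 Sprague-Dawley rats given one 10 mg/kg oral dose in 1% Tween 80, 2% HPMC, 97% water. Plasma drug levels followed over time, giving Cmax, time to Cmax and AUC. Free concentration derived using the fraction unbound from rapid equilibrium dialysis.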

[2] = AUC in Sprague-Dawley rat at 10 mg/kg, po; conditions: in vivo; summary of the method: as §1
[3] = Oral bioavailability in Sprague-Dawley rat at 10 mg/kg; conditions: in vivo
[4] = Volume of distribution at steady state in Sprague-Dawley rat at 2 mg/kg, iv; conditions: in vivo, read-out: Vdss
Summary of the method: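 Sprague-Dawley rats dosed intravenously at 2 mg/kg in 100% DMSO. Plasma clearance, steady-state volume of distribution and terminal half-life derived from the plasma concentration-time profile.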

Rattus norvegicus = assay: Free plasma concentration in Sprague-Dawley rat at 10 mg/kg, po after 4 hrs; conditions: in vivo; summary of the method: as §1

Compound C[C@](O)(CO)c1ccc(-c2ncc(S(=O)(=O)c3ccc(N)nc3)s2)c(Cl)c1 has a Cmax [1] of 57.6 µM, an AUC [2] of 568 µM·h and a bioavailability [3] of 82%. For the same compound, the Vd [4] was 0.18 L/kg and the “Cp(f)” value (Rattus norvegicus) was 0.43 µM.
